The record followed here is ChEMBL document CHEMBL1156869, “Selective inhibitors of the JMJD2 histone demethylases: combined nondenaturing mass spectrometric screening and crystallographic approaches” (J Med Chem, 2010).

The source made the active and inactive calls. No cut-off for these calls is given here.

The IC50 is the concentration needed to halve the response being measured.

Assay [1] in a line: Inhibition of JMJD2E by ESI-MS binding assay. Summed up:
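Nondenaturing ESI-MS binding: His-tagged JMJD2E desalted into 15 mM ammonium acetate pH 7.5. Protein (15 μM) mixed with 1 equiv Fe(II) and 1 equiv inhibitor, incubated 30 min at 37 °C, then analysed on a Q-TOF by nanospray. Read-out: ratio of JMJD2E–inhibitor complex to free JMJD2E.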

Assay [2] in a line: Inhibition of JMJD2E by FDH coupled assay. In a few lines:
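Formaldehyde dehydrogenase-coupled demethylation assay with initial rates from NADH production. IC50 determined from these rates; detection limit about 1 μM IC50.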

The nature of assay [3]: Inhibition of JMJD2E by MALDI-TOF assay.
Assay [4] has as its target T1, Lysine-specific demethylase 4A (Homo sapiens, UniProt O75164).
T1 sequence (O75164 whole entry): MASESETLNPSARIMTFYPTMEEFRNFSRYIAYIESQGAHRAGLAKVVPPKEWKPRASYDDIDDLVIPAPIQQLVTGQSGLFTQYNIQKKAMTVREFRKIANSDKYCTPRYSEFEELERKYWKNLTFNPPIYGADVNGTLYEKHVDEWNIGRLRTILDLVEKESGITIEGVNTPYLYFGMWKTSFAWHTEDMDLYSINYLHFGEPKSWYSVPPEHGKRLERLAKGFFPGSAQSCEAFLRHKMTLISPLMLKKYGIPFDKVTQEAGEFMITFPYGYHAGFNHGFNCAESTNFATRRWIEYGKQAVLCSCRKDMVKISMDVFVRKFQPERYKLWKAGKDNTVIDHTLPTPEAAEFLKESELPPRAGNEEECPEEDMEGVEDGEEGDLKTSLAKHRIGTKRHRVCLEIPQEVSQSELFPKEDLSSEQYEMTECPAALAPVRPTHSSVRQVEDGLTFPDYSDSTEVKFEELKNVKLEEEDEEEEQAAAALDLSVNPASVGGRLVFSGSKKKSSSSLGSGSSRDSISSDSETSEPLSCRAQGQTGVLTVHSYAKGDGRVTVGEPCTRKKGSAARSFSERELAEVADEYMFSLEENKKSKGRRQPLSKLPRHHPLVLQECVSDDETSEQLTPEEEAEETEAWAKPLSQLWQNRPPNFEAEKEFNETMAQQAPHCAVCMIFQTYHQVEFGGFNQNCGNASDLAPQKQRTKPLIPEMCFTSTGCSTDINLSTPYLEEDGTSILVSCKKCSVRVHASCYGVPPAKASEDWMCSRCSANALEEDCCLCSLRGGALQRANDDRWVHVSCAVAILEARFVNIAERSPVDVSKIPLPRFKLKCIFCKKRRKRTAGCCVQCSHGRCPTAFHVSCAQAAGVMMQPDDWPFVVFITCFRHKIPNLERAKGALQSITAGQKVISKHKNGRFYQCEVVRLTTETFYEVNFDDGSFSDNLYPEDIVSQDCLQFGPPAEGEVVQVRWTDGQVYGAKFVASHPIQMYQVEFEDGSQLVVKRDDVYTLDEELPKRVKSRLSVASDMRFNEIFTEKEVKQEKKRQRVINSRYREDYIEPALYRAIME
Put plainly: Inhibition of JMJD2A by MALDI-TOF assay. Summed up: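 Reaction started with 2OG (10 μM) and ARKme3STGGK peptide (10 μM), then 30 min at 37 °C. Quenched with methanol. MALDI-TOF methylation-state intensities gave % demethylation; IC50 from concentration variation.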

Assay [5] is described as follows: Binding to JMJD2E by nondenaturing ESI-MS, ratio of JMJD2E-inhibitor complex to free JMJD2E.
The species named for another assay is Homo sapiens. Put plainly: Inhibition of human […] by CODD biochemical assay.

`O=C(O)C(=O)N[C@H](Cc1ccc(OCc2ccccc2F)cc1)C(=O)O`: in assay [1], the result was Active. The figures for the IC50 in assay [2], in assay [3] and in assay [4] were 16.6 µM, 25 µM and 10 µM, respectively. In addition, the Ratio in assay [5] was determined as 3.6.
In the case of `O=C(O)C(=O)N[C@H](Cc1ccc(OC(=O)c2ccco2)cc1)C(=O)O`, in assay [1], the result was Active. The same compound showed an IC50 in assay [2] of 20.1 µM. The Ratio in assay [5] was found to be 3.5.
In the same order, the values of `O=C(O)C(=O)N[C@H](Cc1ccc(OCCCN2C(=O)c3ccccc3C2=O)cc1)C(=O)O` are “Active”, 326 µM and 0.9.
For `CC(C)CC(=O)Oc1ccc(C[C@@H](NC(=O)C(=O)O)C(=O)O)cc1`, the outcome in assay [1] was Active.
Same read-out and setting: in the case of `O=C(O)C(=O)N[C@H](Cc1ccc(OC(=O)c2cnn(-c3ccc(Cl)cc3)c2C(F)(F)F)cc1)C(=O)O` it was “Active”; in that of `O=C(O)C(=O)N[C@H](Cc1ccc(OC(=O)N2CCOCC2)cc1)C(=O)O`, “Active”.
As to `O=C(O)C(=O)N[C@H](Cc1ccc(OCc2ccccc2[N+](=O)[O-])cc1)C(=O)O`, the result in assay [1] was Active. The compound further gave an IC50 in assay [2] of 14.7 µM. The Ratio in assay [5] turned out to be 3.1.
As for `O=C(O)C(=O)N[C@H](Cc1ccc(OS(=O)(=O)c2ccccc2)cc1)C(=O)O`, the result in assay [1] was Active. The IC50 in assay [2] was found to be 14.7 µM. Also, in assay [5], the Ratio was 5.7.
On to `O=C(Cc1ccc(Cl)cc1)Oc1ccc(C[C@@H](NC(=O)C(=O)O)C(=O)O)cc1`, for which the result in assay [1] was Active.
With `CCC(C(=O)Oc1ccc(C[C@@H](NC(=O)C(=O)O)C(=O)O)cc1)c1ccccc1` (some centres not stated), the outcome in assay [1] was Active.
For the compound `O=C(O)C(=O)N[C@H](Cc1ccc(OS(=O)(=O)c2ccc(F)cc2)cc1)C(=O)O`, the result in assay [1] was Active. Besides, the values for the IC50 in assay [2], in assay [3] and in assay [4] were 11.7 µM, 38 µM and 20 µM, respectively. In addition, in the assay listed under Homo sapiens, the outcome was inactive.
For `CC(C)(C)c1ccc(S(=O)(=O)Oc2ccc(C[C@@H](NC(=O)C(=O)O)C(=O)O)cc2)cc1` the same measures were “Active”, 8.6 µM, 61 µM, 13 µM and “inactive”.
With `O=C(O)C(=O)N[C@H](Cc1ccc(OC(=O)C2CCCCC2)cc1)C(=O)O`, the outcome in assay [1] was Active.
Turning to `O=C(O)C(=O)N[C@H](Cc1ccc(OC(=O)c2cc3ccccc3s2)cc1)C(=O)O`, the outcome in assay [1] was Active.
Turning to `O=C(Cc1ccccc1)Oc1ccc(C[C@@H](NC(=O)C(=O)O)C(=O)O)cc1`, in assay [1], the result was Active.
Take `Cc1noc(C)c1S(=O)(=O)Oc1ccc(C[C@@H](NC(=O)C(=O)O)C(=O)O)cc1`: in assay [1], the outcome was Active. Besides, half-maximal inhibition in assay [2] (IC50) was put at 82.9 µM. The Ratio in assay [5] was found to be 1.
For `O=C(O)C(=O)N[C@H](Cc1ccc(OS(=O)(=O)c2ccc(Br)cc2)cc1)C(=O)O`, the outcome in assay [1] was Active. Besides, the IC50 in assay [2] worked out at 5.4 µM; in assay [3], 21 µM; in assay [4], 12 µM. Besides, in the assay listed under Homo sapiens, the outcome was inactive.
In the case of `O=C(O)C(=O)N[C@H](Cc1ccc(OCC(=O)c2ccc(N3CCCC3)cc2)cc1)C(=O)O`, in assay [1], the result was Active. The half-maximal inhibitory concentration (IC50) in assay [2] is 14.8 µM; in assay [3], 59 µM; in assay [4], 13 µM. In addition, the Ratio in assay [5] came out at 2.
As for `Cc1noc(C)c1C(=O)Oc1ccc(C[C@@H](NC(=O)C(=O)O)C(=O)O)cc1`, in assay [1], the result was Active.
Take `CC(C)(C)C(=O)COc1ccc(C[C@@H](NC(=O)C(=O)O)C(=O)O)cc1`: in assay [1], the result was Active. Besides, the midpoint of inhibition in assay [2], the IC50, lay at 185 µM. For the same compound, the Ratio in assay [5] was found to be 0.9.
As to `O=C(O)C(=O)N[C@H](Cc1ccc(OC(=O)c2cccs2)cc1)C(=O)O`, in assay [1], the result was Active.
Consider `O=C(O)C(=O)N[C@H](Cc1ccc(OCc2ccccc2)cc1)C(=O)O`, for which, in assay [1], the outcome was Active. Moreover, the IC50 in assay [2] was 37.1 µM; in assay [3] it was 76 µM. The Ratio in assay [5] stood at 1.7.
